CHT inh = inhibits the human high affinity choline transporter. Q9GZV3. CHT-expressing cells, membrane potential dye, choline response; stronger effect = lower value. B-score at 10 µM. 310,000 tested, 0.86% active. AID 488975;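 active = B-score over 3 SD under the library average, and starting fluorescence ratio not unusually high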;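 note: choline stimulus applied at its EC90 after an EC20 pre-addition; B-score computed on integrated fluorescence ratio after choline addition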
Target sequence (Q9GZV3 whole entry, looked up): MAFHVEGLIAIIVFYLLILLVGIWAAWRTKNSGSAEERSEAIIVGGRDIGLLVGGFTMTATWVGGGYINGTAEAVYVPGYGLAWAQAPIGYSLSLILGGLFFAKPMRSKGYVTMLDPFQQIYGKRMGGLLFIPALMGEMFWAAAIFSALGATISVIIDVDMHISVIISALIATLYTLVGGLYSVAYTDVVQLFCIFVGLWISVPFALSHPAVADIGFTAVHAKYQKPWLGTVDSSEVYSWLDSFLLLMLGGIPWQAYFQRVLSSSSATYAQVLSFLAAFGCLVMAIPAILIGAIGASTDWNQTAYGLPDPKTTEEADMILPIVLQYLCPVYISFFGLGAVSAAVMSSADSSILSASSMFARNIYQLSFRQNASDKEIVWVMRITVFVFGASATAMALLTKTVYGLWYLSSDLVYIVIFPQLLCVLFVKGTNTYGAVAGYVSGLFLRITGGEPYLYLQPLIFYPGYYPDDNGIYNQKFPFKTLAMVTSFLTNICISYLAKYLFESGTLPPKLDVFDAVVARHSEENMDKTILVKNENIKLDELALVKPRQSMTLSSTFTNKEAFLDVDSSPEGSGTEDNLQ
NR2E3 ag-1 = NR2E3 (human) agonism; inhibition of corepressor binding, % at 4.78 µM; GST-NR2E3/biotin-RetCOR TR-FRET, 1536-well; Q9Y5X4; 320,000 tested, 0.12% active; AID 2300;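 active = percent inhibition above the cutoff of mean plus 3 SD of all tested compounds, set per screening campaign, cut at about 20% in these data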;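 note: 0% = DMSO wells and 100% = biotin wells as full block of FRET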
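Material – GST-tagged NR2E3 plus biotinylated RetCOR corepressor · Quantity – NR2E3 fusion 1.35 nM · Times – 5 h incubation at 4 °C · Medium – pH 7.5 Tris-based buffer · Technique – TR-FRET, Eu(K)-anti-GST donor, streptavidin-D2 acceptor, ex 340, em 617/671 nm · Benchmarks – high control biotin, low control 0.6% DMSO · Format – 1536-well plates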
CHT PAM = allosterically activates the human high affinity choline transporter; B-score at 10 µM; 310,000 tested, 0.49% active; Q9GZV3; CHT-expressing cells, membrane potential dye, choline EC20; stronger effect = higher value; LV-AA mutant CHT in HEK293 cells; AID 488977;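 active = initial fluorescence not abnormally high and integrated response B-score, plate-corrected, over 3 SD above library mean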
NR2E3 ag-2 = agonists of human NR2E3 nuclear receptor | Q9Y5X4 | CHO-S Gal4-NCOR/VP16-NR2E3 two-hybrid, luciferase | inhibition of corepressor binding, % at 3.98 µM | 360,000 tested, 0.35% active | AID 602229;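 active = inhibition above the mean of all tested compounds plus 3 SD, cut at about 70% in these data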;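 note: 0% = DMSO with NR2E3 transfected cells and 100% = cells lacking NR2E3 construct; higher means lower luciferase signal from less NR2E3 corepressor binding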
GalR3 antag = human GalR3 antagonism | HEK293 GalR3-CNG cAMP membrane potential fluorescence; galR3 body fused to GalR1 C-terminus | 360,000 tested, 0.44% active | inhibition, % at 3 µM | AID 651719 | O60755;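 active = inhibition above the screen-wide average plus 3 SD, cut at about 13% in these data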;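 note: forskolin and galanin both at EC90 stimulate the cells; cAMP rise reported by CNG channel membrane potential dye signal; 0% = forskolin plus galanin with DMSO and 100% = forskolin alone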
COUP-TFII inh = NR2F2 (human) inhibition, primary screen. HEK293T NGFI-A luciferase reporter, luminescence. inhibition, % at 8.6 µM. 370,000 tested, 0.7% active. AID 686940;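 active = inhibition above a per-plate cutoff, mean inhibition of test wells between control levels plus 3 SD, cut at about 38% in these data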;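 note: cells cotransfected with COUP-TFII expression vector driving the NGFI-A reporter; 0% = median of COUP-TF2 test wells and 100% = reporter-only cells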
Gal4-VP16 ctr = inhibits VP16 reporter, flagging COUP-TFII antagonist hits | HEK293 Gal4-VP16 luciferase reporter, luminescence | shares compounds with COUP-TFII inh | inhibition, % at 8.5 µM | 2,500 tested, 25% active | AID 687007; in the data active = inhibition above about 13%
NR2F2 inh conf = COUP-TFII (NR2F2) inhibition, confirmation assay; shares compounds with COUP-TFII inh; HEK293 NGFI-A luciferase reporter, luminescence; inhibition, % at 8.5 µM; 2,500 tested, 45% active; AID 687008;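 active = mean inhibition over three repeats above a set limit taken from the earlier primary screen, cut at about 38% in these data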;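 note: 100% = cells given the luciferase reporter alone without the COUP-TF2 vector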
Starred values were filed as active, the others as inactive; i = inactive; x = not tested or not shown; ! = not confirmed by another sample. An excerpt weighted towards active compounds, which were near 2.3% of everything screened.

SMILES	CHT inh	NR2E3 ag-1	CHT PAM	NR2E3 ag-2	GalR3 antag	COUP-TFII inh	Gal4-VP16 ctr	NR2F2 inh conf
CN(CCc1ccccc1)C(=O)c1ccc(NC(=O)Cc2ccc(NC(=O)C3CCCN(C(=O)CCc4ccccc4)C3)cc2)cc1 (stereo not given)	x	x	x	-31.2	-8.0	72.7*	3.0	71.5*
O=C(CCCc1nc(-c2ccc(Cl)cc2)no1)Nc1cccnc1	i	-1.1	i	-12.4	-4.6	40.9*	0.0	22.1
CCOC(=O)[C@H](Cc1ccccc1)NC(=O)[C@H]1C[C@@]2(N3CCCCC3)c3ccccc3N(C(=O)OC(C)(C)C)[C@H]2N1C(=O)OC(C)(C)C	x	x	x	x	x	13.3	x	x
COC(=O)[C@]12C[C@H](CC(=O)NCc3cccc4ccccc34)C(=O)N(Cc3ccco3)C1=C[C@H](C(C)C)O[C@@H]2C1CC1	x	x	x	x	x	2.6	x	x
C[C@H]1[C@@H](NC(=O)c2ccc(C(C)(C)C)cc2)CC[C@@]23CCCN2C(=O)CCC[C@@H]13	x	x	x	x	x	-3.9	x	x
COc1ccc(-c2c[n+](CC(=O)OC3CC(C)CCC3C(C)C)c3n2CCC3)cc1 (stereo not given)	i	-0.6	i	-11.4	-0.1	64.0*	5.7	19.4
C[C@@H]1CCCCCCCCC(=O)OCCN(C(=O)OC(C)(C)C)[C@H](C)CCCCCCCCC(=O)OCCN(C(=O)OC(C)(C)C)[C@H](C)CCCCCCCCC(=O)OCCN(C(=O)OC(C)(C)C)[C@H](C)CCCCCCCCC(=O)OCCN1C(=O)OC(C)(C)C	x	x	x	1.6	-1.4	12.4	x	x
COc1ccc(C(C(=O)NC2CCCC2)n2c(CSCCOc3ccccc3)nc3ccccc32)cc1 (stereo not given)	x	x	x	x	-0.7	70.0*	27.7*	45.6*
CN(C(=O)COc1cc(=O)n(C)c2ccccc12)c1ccc(Cl)cc1	i	1.7	i	-7.9	-0.1	-6.5	x	x
CC12CCC(C(=O)NNc3ccccc3)(OC1=O)C2(C)C (stereo not given)	i	3.7	i	18.7	0.8	13.8	x	x
O=C1CC(c2ccc3c(c2)OCO3)Sc2nc3ccccc3n21 (stereo not given)	i	4.0	i	20.2	-5.8	42.2*	-72.3	35.7
CCC(O)(c1ccc(NC(=O)OC(C)(C)C)cc1)c1cc(OC)cc(OC)c1 (stereo not given)	x	x	x	x	x	7.0	x	x
CC1C(=O)C(C)C(c2ccc(Cl)cc2)NC1c1ccc(Cl)cc1 (stereo not given)	i	1.1	i	-48.6	-7.8	-6.6	x	x
COC(=O)[C@]12C[C@H](CC(=O)N3CCN(C(=O)C4CC4)CC3)C(=O)N(Cc3cccc4ccccc34)C1=C[C@H](C1CCCC1)O[C@@H]2C	x	x	x	x	x	18.8	x	x
O=C(Nc1cccc(Cl)c1)c1ccc(F)c(S(=O)(=O)NCc2cccs2)c1	i	-0.3	i	-24.1	-5.8	38.0*	-10.1	12.6
COC(=O)C1CN(Cc2ccc(OC)cc2)CCS(=O)(=O)N1Cc1cn(Cc2ccccc2)nn1 (stereo not given)	x	x	x	x	x	3.8	x	x
O=C1C(=O)N(CCN2CCOCC2)C(c2ccccc2)/C1=C(\O)c1ccc2c(c1)OCCO2 (stereo not given)	i	10.7	i	-12.4	-0.9	4.2	x	x
Cc1c(C(=O)NCc2ccc(C(F)(F)F)cc2)sc(=O)n1Cc1ccc(S(=O)(=O)N(C)C)cc1	x	x	x	30.9	-7.8	41.9*	-3.9	20.8
CC1(c2ccc3ccccc3c2)NC(=O)N(CC(=O)N2CCC(C(N)=O)CC2)C1=O (stereo not given)	i	-2.6	i	-12.0	-3.4	6.5	x	x
O=c1[nH]nc(-c2cc(-c3ccccc3)nc3ccccc23)o1	x	x	x	3.0	-5.3	3.7	x	x
Cc1ccc(C)c(N2CCN(C(=O)C3CCN(S(=O)(=O)c4c(C)noc4C)CC3)CC2)c1	i	-1.5	i	43.7	-7.8	53.4*	-4.1	32.8
O=C(Nc1ccc(CN2CCS(=O)(=O)CC2)cc1)c1ccc(C(F)(F)F)cc1	i	-2.2	i	-12.2	-1.3	50.5*	12.9	31.7
COc1ccccc1OCc1ccc(C(=O)Nc2ccncc2)o1	i	4.8	i	-11.7	-4.8	38.9*	3.2	15.5
CCOC(=O)[C@]12CCCC=C1N(Cc1ccc(OC)cc1)C(=O)[C@@H]2CC(=O)NCCC(C)C	x	x	x	x	x	7.5	x	x
COc1ccc(C2=NS(=O)(=O)N(C)C(C(=O)N3CCc4ccccc4C3)=C2)cc1OC	i	-1.4	i	23.9	3.4	39.2*	5.8	21.6
SMILES	CHT inh	NR2E3 ag-1	CHT PAM	NR2E3 ag-2	GalR3 antag	COUP-TFII inh	Gal4-VP16 ctr	NR2F2 inh conf
Cc1nn(-c2ccccc2)c(C)c1C=NNC(=O)CSc1nc2ccccc2n1C	x	x	x	x	x	-14.3	x	x
Nc1cc[n+](CC(=O)c2ccc3c(c2)OCCO3)cc1	i	4.3	i	-12.3	-3.3	39.7*	-2.6	15.9
O=C(NO)c1ccc(OC(F)F)cc1	i	0.6	i	-22.1	0.3	45.3*	-11.0	35.7
CN=C1S/C(=C\c2cc(C)n(-c3ccccc3F)c2C)C(=O)N1C	i	-0.9	i	42.4	-1.1	49.7*	-67.9	30.3
CN1CCN(c2nc(-c3ccc(C(C)(C)C)cc3)nc3ccccc23)CC1	i	5.0	i	-13.9	-11.0	-6.3	x	x
CCS(=O)(=O)C1=NN2C(=N)/C(=C\c3ccc(OC(=O)c4ccco4)cc3)C(=O)N=C2S1	i	3.1	i	28.9	-8.7	19.5	x	x
CCN(CC)C(=O)CC[C@@H]1CC[C@]2(CCCN(Cc3nccs3)C2)O1	x	x	x	x	x	-4.7	x	x
O=C(O)CCCc1nc(-c2ccc(Cl)cc2)no1	i	1.3	i	6.6	-2.6	43.8*	31.7*	14.3
Cc1c(C(=O)NCc2ccccc2C(F)(F)F)sc(=O)n1Cc1ccc(S(=O)(=O)N(C)C)cc1	x	x	x	21.9	-2.8	11.5	x	x
CCOC(=O)c1cc2c(=O)n3cccc(C)c3nc2n(CC2CCCO2)c1=NC(C)=O (stereo not given)	i	1.3	i	-18.3	-7.0	73.5*!	-5.1	-8.4
O=C(NCc1cccnc1)c1ccc(-c2ccc(Cl)cc2)o1	i	3.5	i	5.6	-6.5	-5.7	x	x
CCCN1CCS(=O)(=O)N(Cc2cn(Cc3ccc(Cl)cc3)nn2)C(C(=O)OC)C1 (stereo not given)	x	x	x	x	x	-5.4	x	x
O=C(NC1CCCCN(Cc2cccc(Cl)c2)C1=O)c1ccc(COc2ccccc2)cc1 (stereo not given)	x	x	x	x	x	48.3*	0.7	36.1
O=C(Nc1ccc2c(c1)OCCO2)C(c1cc2ccccc2o1)N1CCN(c2ccc(F)cc2)CC1 (stereo not given)	x	x	x	20.9	-7.2	39.2*	-28.9	0.9
CCCOc1ccc(C2C(C(=O)c3ccc(C)o3)=C(O)C(=O)N2Cc2ccco2)cc1 (stereo not given)	i	13.1	i	-4.3	1.7	0.5	x	x
O=C(CNc1cccc(S(=O)(=O)N2CCCCC2)c1)Nc1ccc(C(F)(F)F)cc1	x	x	x	37.6	-4.6	37.5*	-0.9	5.4
CC(=O)Nc1cccc(NC(=O)c2cc(-c3cccnc3)nc3ccc(Br)cc23)c1	i	19.2	i	-2.9	-4.2	-5.9	x	x

Screening data as filed in PubChem BioAssay.
